In ChEMBL document CHEMBL5126593, “Design, Synthesis, and Biological Evaluation of a Novel Series of 4-Guanidinobenzoate Derivatives as Enteropeptidase Inhibitors with Low Systemic Exposure for the Treatment of Obesity” (J Med Chem, 2022):
Active and inactive are the calls of the source. The calls are words filed in the database; no cut-off is given here.

Columns and labels:
[1] = Oral bioavailability in non-fasted Sprague-Dawley rat plasma at 1 mg/kg administered as cassette dose by LC/MS/MS analysis; assay type: ADME, organism-based; conditions: in vivo, BLD = below limit of detection
How it was run: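 Non-fasted SD rats given cassette oral dose of 1 mg/kg, suspended in 0.5% methylcellulose. Plasma obtained from collected blood; compound measured by LC–MS/MS.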

[2] = test system: Rattus norvegicus; test: Anti-obesity activity in diet-induced obese F344/Jcl rat model assessed as body weight loss administered orally for 28 days measured every 4 days; assay type: functional, organism-based; conditions: route po, time 4.0 weeks, DDE = dose-dependent effect
How it was run: (§1)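 Male DIO F344/Jcl rats fed HFD D12451 (45 kcal % fat, 20 kcal % protein, 35 kcal % carbohydrate) from six weeks of age. Oral dosing in 0.5% methylcellulose vehicle starts at 36 weeks of age and continues 4 weeks. Body weight recorded every 1–4 days. n = 6 per group; mean ± SD; Dunnett's t-test or one-tailed Williams' test vs vehicle.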

[3] = test system: Rattus norvegicus; test: Anti-obesity activity in diet-induced obese F344/Jcl rat model assessed as reduction in food intake at 1 to 10 mg/kg, po administered for 28 days; assay type: functional, organism-based; conditions: dose 1-10 mg/kg, time 28.0 day; how it was run: as §1
[4] = test system: Rattus norvegicus; test: Anti-obesity activity in diet-induced obese F344/Jcl rat model assessed as increase in fecal protein output at 1 to 10 mg/kg, po measured on day 28; assay type: functional, organism-based; conditions: dose 1-10 mg/kg, time 28.0 day
How it was run: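 Male DIO F344/Jcl rats on HFD D12451 (45 kcal % fat), n = 6 per group. Oral dosing at 1, 3 or 10 mg/kg in 0.5% methylcellulose vehicle for 4 weeks from 36 weeks of age. Fecal protein output measured; mean ± SD; statistics vs vehicle.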

[5] = Permeability of the compound at pH 7.4 by PAMPA; assay type: ADME; conditions: read-out: permeability
[6] = Permeability of the compound at pH 5.0 by PAMPA; assay type: ADME; conditions: read-out: permeability
[7] = target: Enteropeptidase (Homo sapiens) (UniProt P98073); test: Inhibition of human recombinant Enteropeptidase assessed as inhibition based on initial velocity using 5FAM-Abu-Gly-Asp -Asp-Asp -Lys-Ile-Val-Gly-Gly-Lys-(CPQ2)-Lys-Lys-NH2 as substrate by fluorescence based plate reader method; conditions: TDE = time-dependent effect
Sequence of Enteropeptidase (Homo sapiens) (P98073 2-784 limits assumed): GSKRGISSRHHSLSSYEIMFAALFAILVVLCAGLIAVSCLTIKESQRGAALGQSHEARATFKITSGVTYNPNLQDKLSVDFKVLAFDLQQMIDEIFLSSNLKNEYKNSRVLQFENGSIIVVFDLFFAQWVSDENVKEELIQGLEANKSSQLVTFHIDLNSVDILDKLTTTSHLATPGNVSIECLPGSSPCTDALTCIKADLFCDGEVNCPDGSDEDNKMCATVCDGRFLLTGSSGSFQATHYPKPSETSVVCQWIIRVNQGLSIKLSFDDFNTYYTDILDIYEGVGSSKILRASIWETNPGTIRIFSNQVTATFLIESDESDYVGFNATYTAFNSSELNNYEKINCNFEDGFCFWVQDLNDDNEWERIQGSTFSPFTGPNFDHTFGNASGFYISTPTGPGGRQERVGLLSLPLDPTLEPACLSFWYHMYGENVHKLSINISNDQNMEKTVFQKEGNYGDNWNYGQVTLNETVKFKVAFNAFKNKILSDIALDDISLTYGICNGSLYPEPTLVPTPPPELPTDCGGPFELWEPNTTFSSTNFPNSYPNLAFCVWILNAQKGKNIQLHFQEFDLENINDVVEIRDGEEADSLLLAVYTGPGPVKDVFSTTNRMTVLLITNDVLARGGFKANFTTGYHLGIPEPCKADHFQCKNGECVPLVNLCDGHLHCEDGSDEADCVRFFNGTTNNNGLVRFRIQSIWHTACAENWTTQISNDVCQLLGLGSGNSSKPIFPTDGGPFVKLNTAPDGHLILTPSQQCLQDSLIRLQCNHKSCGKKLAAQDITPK
Sequence of Enteropeptidase (Homo sapiens) (P98073 785-1019 limits assumed): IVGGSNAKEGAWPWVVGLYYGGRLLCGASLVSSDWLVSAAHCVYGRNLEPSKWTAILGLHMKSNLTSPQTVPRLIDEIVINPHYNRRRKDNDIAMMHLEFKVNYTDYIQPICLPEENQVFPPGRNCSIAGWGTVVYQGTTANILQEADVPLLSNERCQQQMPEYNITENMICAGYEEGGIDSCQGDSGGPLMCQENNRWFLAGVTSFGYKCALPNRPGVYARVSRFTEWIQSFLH
How it was run: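 Human recombinant enzyme prepared as a 24 mU/mL solution in 50 mM tricine pH 8.0, 0.01% Tween 20, 10 mM CaCl2. Compound in DMSO/buffer mixed with 2.1 μM substrate solution; enzyme added to start the reaction at room temperature. Fluorescence (ex 485/em 535 nm) read at 6 min. Inhibition taken relative to no-compound and no-enzyme controls. IC50 with 95% CI.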

[8] = Aqueous stability of the compound at pH 1.2 assessed as compound decomposition measured after 24 hrs by HPLC analysis; assay type: physicochemical; conditions: aqueous solution, read-out: Drug degradation
How it was run: (§2)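 Compounds at 10 μg/mL in Japanese Pharmacopoeia 17th ed. disintegration-test fluids (first fluid pH 1.2, second fluid pH 6.8), with 10% DMSO if needed, held at 37 °C. HPLC run at start and at 24 h. Decomposition derived from peak areas as residual content.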

[9] = MRT in mouse plasma at 60 mg/kg, po; assay type: ADME, organism-based
[10] = test system: Mus musculus; test: In vivo inhibition of entero-peptidase in mouse assessed as increase in fecal protein content at 60 mg/kg, po; assay type: functional, organism-based
How it was run: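 HFD-fed male mice (D12079B diet, 14–21 weeks old) dosed orally at 60 mg/kg, with 0.5% methylcellulose as vehicle. Whole feces collected overnight and fecal protein output determined.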

[11] = Tmax in mouse plasma at 60 mg/kg, po; assay type: ADME, organism-based
[12] = Cmax in mouse plasma at 10 mg/kg, sc; assay type: ADME, organism-based; parameters: dose 10 mg/kg, route sc
[13] = Aqueous stability of the compound at pH 6.8 assessed as compound decomposition measured after 24 hrs by HPLC analysis; assay type: physicochemical; conditions: aqueous solution, read-out: Drug degradation; how it was run: as §2
[14] = MRT in mouse plasma at 10 mg/kg, sc; assay type: ADME, organism-based
[15] = Tmax in mouse plasma at 10 mg/kg, sc; assay type: ADME, organism-based
[16] = Cmax in mouse plasma at 60 mg/kg, po; assay type: ADME, organism-based; parameters: dose 60 mg/kg, route po

Row | SMILES | Papp [5] | Papp [6] | inhibition [7] | degraded at 24 h [8] | degraded at 24 h [13] | further results
1 | N=C(N)Nc1ccc(C(=O)Oc2cccc(C3=NO[C@](CC(=O)O)(C(=O)O)C3)c2)cc1 |  |  |  |  |  | F [1]: Bld; Activity [2]: Dde; Activity [3]: Active; Activity [4]: Active
2 | N=C(N)Nc1ccc(C(=O)Oc2ccc(CC(=O)NCC(=O)O)cc2)cc1.O=C(O)C(F)(F)F | 0.2 ×10⁻⁶ cm/s | 0.2 ×10⁻⁶ cm/s | Tde |  |  | 
3 | Cl.N=C(N)Nc1ccc(C(=O)Oc2ccc(CC(=O)N[C@@H](CC(=O)O)C(=O)O)cc2)cc1 |  |  |  | 2.5% | 5% | MRT [9]: 5.07 h; inhibition [10]: Active; Tmax [11]: 1.67 h; Cmax [12]: 13400 ng/mL; MRT [14]: 0.98 h; Tmax [15]: 0.5 h; Cmax [16]: 1360 ng/mL
4 | N=C(N)Nc1ccc(C(=O)Oc2cccc(CC(=O)N[C@@H](CC(=O)O)C(=O)O)c2)cc1 |  |  |  | 2.8% | 5.8% | 
5 | N=C(N)Nc1ccc(C(=O)Oc2cccc(C(=O)N[C@@H](CC(=O)O)C(=O)O)c2)cc1 |  |  |  | 3.9% | 8.6% | 
6 | CS(=O)(=O)O.N=C(N)Nc1ccc(C(=O)Oc2ccccc2)cc1 | < 0.2 ×10⁻⁶ cm/s | < 0.2 ×10⁻⁶ cm/s | Tde |  |  | 
